Measurements reported in publication PMC8842350 (Journal of Experimental Pharmacology, 2022).
Read-outs that look alike come from different tables or passages of the source.

Columns and labels:
Sprague Dawley rats [1] = experiment: functional observational battery; format: in vivo, rat; conditions: female rats, oral ≤ 1000 mg/kg/day, 0.5 hours post-dose on day 2
Summary of the method: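 Eight female Sprague Dawley rats per group received oral gavage on days 1 and 2 at 0, 100, 300 or 1000 mg/kg/day (vehicle: 5% DMSO, 40% PEG 400, 55% saline; 10 mL/kg). Functional observational battery run once pre-dose and about 0.5 h post-dose on day 2, at the same time of day ±2 h. It covered sensory reactivity (approach response, righting reflex), grip strength, foot splay and body temperature.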

Sprague Dawley rats [2] = experiment: locomotor activity assessments; format: in vivo, rat; conditions: female rats; for basic movements: day 2, 4–6 minutes post-commencement of assessment, control 375, p ≤ 0.05
Summary of the method: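 Female rats, 8 per group, dosed orally on days 1 and 2 at 0–1000 mg/kg/day. Tested pre-dose and on day 2: within 10 min after the functional battery, each rat was placed in a dark, sound-attenuated chamber. Photocell recording ran for 40 min, reported in 20 intervals of 2 min each. Read-outs: basic movement, horizontal and vertical ambulation, fine movement, rearing.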

Sprague Dawley rats [3] = experiment: pulmonary assessments; format: in vivo, rat; conditions: male rats, any dose level (100–1000 mg/kg/day)
Summary of the method: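 Eight male Sprague Dawley rats per group. Acclimated 4 days, then placed in head-out plethysmography chambers three times on separate days. On day 1, a single oral gavage dose of 0, 100, 300 or 1000 mg/kg (DMSO/PEG 400/saline vehicle), then immediate chamber placement. Recorded at baseline, through 6 h and about 24 h post-dose. Analysed by repeated-measures ANCOVA with Dunnett–Hsu comparisons against control.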

[4] = toxicokinetic analysis in rat plasma; format: in vivo; conditions: all dose groups
Summary of the method: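 Toxicokinetic cohort of 60 Sprague Dawley rats (30 male), separate from the pharmacology groups. A single oral dose was given on day 1 at 0, 100, 300 or 1000 mg/kg (maleate salt). Blood was drawn from the jugular vein of non-fasted rats on a serial schedule. Cmax, Tmax and AUC were derived from plasma concentration–time data.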

Sprague Dawley rats [5] = experiment: clinical observations and examinations in rats; format: in vivo, rat; conditions: rats treated with trazpiroben
Summary of the method: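 Sprague Dawley rats, 11–12 weeks old, group-housed and acclimatised at least 1 week. Oral gavage at 0 (vehicle: 5% DMSO, 40% PEG 400, 55% saline), 100, 300 or 1000 mg/kg/day, 10 mL/kg, dose expressed as maleate salt. Checked twice daily for mortality, abnormalities and signs of pain or distress. Ophthalmic examination and body weight were recorded once pre-dose.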

beagle dogs [6] = experiment: telemetry ECG evaluation in dogs; format: in vivo, dog
Summary of the method: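 Male beagles with abdominal ECG/pressure/temperature transmitters implanted at least 2 weeks before. Oral capsule doses of 0, 1, 10 or 30 mg/kg in a Latin square with 2-day washouts. ECG recorded from at least 90 min pre-dose to about 18 h post-dose. QTc from a per-animal regression of 1-min QT versus RR means on the control day. Waveform review at 1, 2, 4, 8, 12 and 18 h. Repeated-measures ANCOVA with Dunnett tests.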

beagle dogs [7] = experiment: telemetry hemodynamic measurements in dogs; format: in vivo, dog; conditions: for adjusted mean diastolic pressure, lower vs control: 1 hour post-dose; for adjusted mean pulse pressure, lower than controls / adjusted mean systolic pressure, lower than controls: 3 hours post-dose; for adjusted mean systolic pressure, lower than controls: not significant
Summary of the method: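 Telemetered male beagles (abdominal transmitter implanted at least 2 weeks before) given oral capsules at 0, 1, 10 or 30 mg/kg in a Latin square on days 1, 4, 8 and 11. Systolic, diastolic and mean arterial pressure, pulse pressure and heart rate recorded continuously from at least 90 min pre-dose to about 18 h post-dose. Analysed by repeated-measures ANCOVA with Dunnett or Dunnett–Hsu comparisons against control.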

beagle dogs [8] = experiment: clinical observations, body weight and body temperature in dogs; format: in vivo, dog
Summary of the method: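 Four male beagles, 17–18 months old, 9.9–12.8 kg. Oral gelatin capsules at 0 (Avicel:Explotab 10:1), 1, 10 or 30 mg/kg (maleate salt) on days 1, 4, 8 and 11, in a Latin square with ascending doses and 2-day washouts. Checked twice daily for mortality, abnormalities and distress, with daily cage-side observations. Body weight recorded pre-dose and the day before each dosing. Body temperature recorded by implanted telemetry.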

hERG potassium channel = conditions: cited from earlier work
rats = conditions: doses up to 30 mg/kg; cited from earlier work
[9] = beagle dogs; cited from earlier work
D2 receptor [10] = conditions: rats, prolactin release as pharmacodynamic biomarker; cited from earlier work
D2 receptor [11] = conditions: humans, cited from earlier work
humans = conditions: any dose up to the maximum of 300 mg; cited from earlier work
[12] = rats, 100 mg/kg; cited from earlier work
[13] = dogs, 50 mg/kg; cited from earlier work
P-glycoprotein (P-gp) = conditions: cited from earlier work
CYP enzyme = conditions: cited from earlier work
CYP3A4 = conditions: cited from earlier work

Q: What does the source list for `O=C(O)c1cccc(CN2CN(C3CCCCC3)C3(CCN(CCCC(=O)c4ccccc4)CC3)C2=O)c1` [Trazpiroben]?
A: effects on FOB assessment results (Sprague Dawley rats [1]): No effects were observed; basic movements (Sprague Dawley rats [2]; 300 mg/kg/day): 199 basic movements in 2 minutes; basic movements (Sprague Dawley rats [2]; 1000 mg/kg/day): 171 basic movements in 2 minutes; counts of horizontal and vertical ambulation (Sprague Dawley rats [2]; ≥ 300 mg/kg/day, 2–6 minutes post-dose): significantly decreased; effect on respiration rate or minute volume (Sprague Dawley rats [3]): No biologically relevant effect; observed Cmax for each group of rats receiving trazpiroben [4]: ≥ 1450 ng/mL; clinical observations, ophthalmic and body weight parameters (Sprague Dawley rats [5]): No unexpected clinical observations or changes; mortality (Sprague Dawley rats [5]): no trazpiroben-related mortality; adjusted PR interval mean, lower than control (beagle dogs [6]; dogs, 30 mg/kg, 3 hours after administration (maximal effect)): 12%; adjusted PR interval mean (beagle dogs [6]; dogs, 30 mg/kg, 3 hours after administration, control 102 msec): 90 ms; effects on QRS duration or QT interval corrected for heart rate (QTc) (beagle dogs [6]; dogs, 1, 10, 30 mg/kg): no trazpiroben-related effects; QT interval, lower than control (beagle dogs [6]; dogs, first light cycle, 30 mg/kg, not significant at any dose): ≤ 6%; abnormal ECG waveforms or arrhythmias (beagle dogs [6]; male beagle dogs, oral 1, 10, 30 mg/kg): No abnormal ECG waveforms or arrhythmias were recorded; adjusted mean diastolic pressure, higher vs control (beagle dogs [7]; 1 mg/kg, 4 hours post-dose, p ≤ 0.05): 6%; adjusted mean diastolic pressure, lower vs control (beagle dogs [7]; 10 mg/kg, p ≤ 0.05): 5%; adjusted mean pulse pressure, lower than controls (beagle dogs [7]; 10 mg/kg): 15%; adjusted mean systolic pressure, lower than controls (beagle dogs [7]; 10 mg/kg): 6%; adjusted mean diastolic pressure, higher vs control (beagle dogs [7]; 10 mg/kg, 4 hours post-dose, p ≤ 0.05): 8%; adjusted mean diastolic pressure, higher vs control (beagle dogs [7]; 10 mg/kg, 5 hours post-dose, p ≤ 0.01): 6%; adjusted mean diastolic pressure, lower vs control (beagle dogs [7]; 30 mg/kg, p ≤ 0.01): 8%; adjusted mean pulse pressure, lower than controls (beagle dogs [7]; 30 mg/kg): 23%; heart rate, higher than control (beagle dogs [7]; 30 mg/kg, 3 hours post-dose (greatest effect), first light cycle): 28%; adjusted mean systolic pressure, lower than controls (beagle dogs [7]; 30 mg/kg): 9%; adjusted mean diastolic pressure, higher vs control (beagle dogs [7]; 30 mg/kg, 4 hours post-dose, p ≤ 0.05): 5%; adjusted mean diastolic pressure, higher vs control (beagle dogs [7]; 30 mg/kg, 5 hours post-dose, p ≤ 0.01): 6%; changes in diastolic pressure, different from control (beagle dogs [7]; all changes, all doses): ≤ 8%; effects on body weight or temperature (beagle dogs [8]; doses ≤ 30 mg/kg): not associated with effects on body weight or temperature; survival (beagle dogs [8]; to study termination on day 12): all dogs survived; difference in affinity, hERG versus intended D2/D3 receptor targets (hERG potassium channel): 10,000 fold; effects in rotarod testing (motor coordination) (rats): no trazpiroben-related effects were observed; median Tmax [9]: approximately 1 hour post-dose; dose at which maximal D2 receptor engagement occurs (D2 receptor [10]): 1 mg/kg; dose at which maximal D2 receptor engagement occurs (D2 receptor [11]; first-in-human Phase I trial): 10 mg; average Cmax in plasma at maximal D2 receptor engagement (D2 receptor [11]; inferred using prolactin release): ~ 11 ng/mL; CNS effects (humans): no CNS effects noted; brain penetration [12]: minimal brain penetration; brain penetration [13]: minimal brain penetration; substrate for the efflux transporter P-glycoprotein (P-gp) (P-glycoprotein (P-gp)): substrate; potential for CYP enzyme induction or inhibition (CYP enzyme): limited potential for CYP enzyme induction or inhibition; CYP3A4 substrate classification (CYP3A4; Phase I drug–drug interaction study in healthy volunteers, ref NCT03161405): non-sensitive CYP3A4 substrate

Q: With `O=c1[nH]c2ccccc2n1CCCN1CCC(n2c(=O)[nH]c3cc(Cl)ccc32)CC1` [domperidone, reference compound] as the molecule, how does the IC50 (hERG potassium channel; read-out: IC50, hERG potassium channel) read?
A: 57 nM

Q: What about the metabolizing enzyme (CYP3A4) of the same molecule?
A: primarily metabolized via the cytochrome P450 (CYP) 3A4 enzyme
